Source: ChEMBL document CHEMBL4145626, “Chemical Constituents of Apios americana Tubers and Their Inhibitory Activities on Nitric Oxide Production in Lipopolysaccharide-Stimulated RAW 264.7 Macrophages” (J Nat Prod, 2018)
pIC50: −log10 of the molar value.

system: RAW264.7; experiment: Inhibition of LPS-induced nitric oxide production in mouse RAW264.7 cells pretreated for 1 hr followed by LPS-stimulation and measured after 24 hrs by Griess assay; format: functional, cell-based
Procedure, shortened: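 RAW 264.7 macrophages seeded at 0.9 × 10^5 cells/mL and grown 24 h; pretreated with compound 1 h, then stimulated with LPS (1 μg/mL) for 24 h. Accumulated nitrite in medium measured with Griess reagent as NO indicator. IC50 = concentration giving 50% decrease in NO production; means of three independent experiments. NIL (10 μM) as positive control; MTT viability assay run in parallel.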

Compound | pIC50
COc1cc(O)cc2c1C(=O)[C@]1(O)c3ccc(O)cc3O[C@@H]1O2 | 6.42
COc1cc(-c2coc3cc(O[C@@H]4O[C@H](CO)[C@@H](O)[C@H](O)[C@H]4O)cc(OC)c3c2=O)ccc1O | < 6.00
NC(=O)NC1NC(=O)NC1=O (stereo unspecified) [ALLANTOIN] | 6.30
O=c1c(-c2ccc(O)cc2)coc2cc(O[C@@H]3O[C@H](CO)[C@@H](O)[C@H](O)[C@H]3O)cc(O)c12 [GENISTIN] | < 6.00
O=c1c2c(O)cc(O)cc2oc2oc3cc(O)ccc3c12 | < 6.00
COc1cc(O)cc2occ(-c3ccc(O)cc3O)c(=O)c12 | 6.22
O=c1c(-c2ccc(O)cc2)coc2cc(O)cc(O)c12 [GENISTEIN] | < 6.00
COc1cc(O)cc2occ(-c3ccc(O)cc3)c(=O)c12 | < 6.00
O=c1c(-c2ccc(O)cc2O)coc2cc(O)cc(O)c12 | < 6.00
CC(=N)NCCCC[C@H](N)C(=O)O [L-NIL] | 5.81
O=c1c(-c2ccc(O)cc2)coc2cc(O[C@@H]3O[C@H](CO[C@@H]4O[C@H](CO[C@@H]5O[C@H](CO)[C@@H](O)[C@H](O)[C@H]5O)[C@@H](O)[C@H](O)[C@H]4O)[C@@H](O)[C@H](O)[C@H]3O)cc(O)c12 | < 6.00
COc1cc(-c2coc3cc(O)cc(OC)c3c2=O)ccc1O | < 6.00

Second part, the molecule after the results:

pIC50 | Compound
6.15 | O=c1c(-c2ccc(O[C@@H]3O[C@H](CO)[C@@H](O)[C@H](O)[C@H]3O)cc2O)coc2cc(O[C@@H]3O[C@H](CO)[C@@H](O)[C@H](O)[C@H]3O)cc(O)c12
< 6.00 | COc1cc(O[C@@H]2O[C@H](CO)[C@@H](O)[C@H](O)[C@H]2O)cc2occ(-c3ccc(O)cc3)c(=O)c12
< 6.00 | COc1cc(O[C@@H]2O[C@H](CO)[C@@H](O)[C@H](O)[C@H]2O)cc2occ(-c3ccc(O)cc3O)c(=O)c12
< 6.00 | O=c1c(-c2ccc(O)cc2)coc2cc(O[C@@H]3O[C@H](CO[C@@H]4O[C@H](CO)[C@@H](O)[C@H](O)[C@H]4O)[C@@H](O)[C@H](O)[C@H]3O)cc(O)c12
< 6.00 | O=c1c(-c2ccc(O)cc2O)coc2cc(O[C@@H]3O[C@H](CO)[C@@H](O)[C@H](O)[C@H]3O)cc(O)c12
6.33 | COc1cc(O)cc2occ(-c3ccc(O[C@@H]4O[C@H](CO)[C@@H](O)[C@H](O)[C@H]4O)cc3O)c(=O)c12
< 6.00 | O=c1c(-c2ccc(O[C@@H]3O[C@H](CO)[C@@H](O)[C@H](O)[C@H]3O)cc2O)coc2cc(O)cc(O)c12
6.38 | COc1cc(O[C@@H]2O[C@H](CO)[C@@H](O)[C@H](O)[C@H]2O)cc2occ(-c3ccc(O[C@@H]4O[C@H](CO)[C@@H](O)[C@H](O)[C@H]4O)cc3O)c(=O)c12
6.22 | O=c1c(-c2ccc(O)cc2O)coc2cc(O[C@@H]3O[C@H](CO[C@@H]4O[C@H](CO)[C@@H](O)[C@H](O)[C@H]4O)[C@@H](O)[C@H](O)[C@H]3O)cc(O)c12
